High-throughput results (PubChem)
PglD DTNB: inhibitors of Campylobacter jejuni PglD acetyltransferase | inhibition, % at 12.5 µM | AID 602405 | purified PglD enzyme, DTNB colorimetric CoA detection | hit rate 0.098% among 360,000; in the data active = inhibition above about 16%, passing the limit was not always enough; inconclusive = no clear call, values can overlap the other calls
DENV2 CPE rescue: inhibitors of DENV2 cytopathic effect | hit rate 1.7% among 350,000 | DENV2-infected cells, cytopathic effect rescue, plate reader | AID 651640 | CPE inhibition, % at 9.99 µM; in the data active = CPE inhibition above about 20%, passing the limit was not always enough; inconclusive = no clear call, values can overlap the other calls; tested in BHK-21 cells;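 note: 0% = median of neutral control wells and 100% = median of positive control wells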
FGF22 binding: binders of recombinant human FGF22 by thermal shift. Q9HCT0. SYPRO orange fluorescence; percent of sucrose octasulfate shift, DMSO zero. activity (Tm shift, normalised), % at 9.99 µM. hit rate 1.5% among 340,000;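 active = mean Tm shift, scaled 0 neutral to 100 positive control, at about 1.3% or above, every replicate too, limit read from the data; inconclusive = no clear call, values can overlap the other calls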
Target sequence (Q9HCT0 whole entry, looked up): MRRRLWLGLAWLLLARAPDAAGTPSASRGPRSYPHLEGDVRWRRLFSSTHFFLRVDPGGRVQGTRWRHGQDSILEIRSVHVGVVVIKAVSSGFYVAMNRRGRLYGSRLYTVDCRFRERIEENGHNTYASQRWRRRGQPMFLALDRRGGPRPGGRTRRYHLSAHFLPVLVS
XiGFP reactiv: X-chromosome reactivation activator; XiGFP mouse fibroblasts, % GFP-positive cells imaging, 3 d; cells co-treated with 5-aza-dC sensitizer; scaled so ellipticine positive control = 100%; activation, % at 7.58 µM; hit rate 0.055% among 360,000;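 active = mean normalized replicate activation at least 10% and every replicate at or above 10%; inconclusive = only one of the two criteria met; inactive = mean below 10% and not all replicates reach 10%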;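 note: 0% = median of on-plate neutral control wells and 100% = ellipticine 6 µM median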
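assay system = SV40-immortalized XiGFP fibroblast cells, line 68-5-11 | buffer or medium = DMEM plus 5-aza-dC sensitizer | doses = single-point pinned compound dosing | times = 3-day compound exposure, then 15 min fixation at room temperature | benchmarks = positive control ellipticine, 6 µM final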
Statin myotox sup: protects C2C12 myotubes from simvastatin toxicity. ATP luminescence, 48 h; scaled: DMSO 0, geranylgeraniol control 100. rescue of ATP level, % at 7.49 µM. hit rate 0.78% among 330,000. AID 602340;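 active = mean ATP rescue above about 67%, or every replicate alone reaching that limit, limit read from the data, passing the limit was not always enough; inconclusive = no clear call, values can overlap the other calls; inactive = mean under the limit and some replicate under it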;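 note: myotubes were challenged with 10 µM simvastatin during compound exposure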
E-selectin induc: E-selectin induction on HUVECs. HUVEC E-selectin immunofluorescence imaging; normalized: neutral wells 0, TNF-alpha wells 100. activation, % at 7.58 µM. hit rate 0.37% among 260,000. AID 686992;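 active = mean E-selectin-positive cell signal at least 10% of the positive control, reached in at least 60% of replicates, without over 20% cell loss; inconclusive = no rule given, readout overlaps actives, possibly toxicity-flagged; inactive = the rest, including those meeting only one limit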
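Test system: HUVEC; input: 3,000 HUVEC/well; measured by: immunofluorescence imaging; read-out: % PE-positive cells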
The depositor's hits bear a star; u = inconclusive; x = no result shown. Most compounds without a hit are left out; they make up all but 3.3% or so of the library.

SMILES	PglD DTNB	DENV2 CPE rescue	FGF22 binding	XiGFP reactiv	Statin myotox sup	E-selectin induc
CC(=O)C1=C(C)N(Cc2ccc(Cl)cc2)C(=S)NC1c1ccc(Cl)cc1 (configuration not stated)	x	55*	0	0	x	0
C=CCn1c(SCC(=O)N(CC)C2CCS(=O)(=O)C2)nc2sc3c(c2c1=O)CCC3 (configuration not stated)	2	-3	0	137*	-8	1
COc1ccc(C(=O)OCc2c(-c3cccc(OC)c3)ncc3ccccc23)cc1	1	22*	0	0	4	0
COc1cccc(=O)c2c(C)n(CC(=O)c3ccccc3)c(C)c12	-4	1	44*	0	13	0
O=C(O)C[C@H]1C[C@@H]2c3cc(NC(=O)c4ccc5c(c4)OCO5)ccc3O[C@@H]2[C@H](CO)O1	-1	3	0	0	2	0
C[C@H]1CN([C@@H](C)CO)C(=O)c2cc(NC(=O)Cc3ccccc3)ccc2O[C@@H]1CN(C)S(=O)(=O)c1cccs1	4	-12	0	0	98*	-5
Cc1cccc(NC(=O)c2cc(C)nc3ccccc23)c1	-9	0	0	0	-3	61*
Cc1cccc(N2CCN(C(=S)c3ccc([N+](=O)[O-])cc3)CC2)c1	x	-6	0	0	x	x
C[C@@H]1CN([C@@H](C)CO)C(=O)Cc2cc(NS(=O)(=O)c3ccc(Cl)cc3)ccc2O[C@H]1CN(C)Cc1ccc(C(=O)O)cc1	x	10	0	0	x	0
Cc1cc2ccccc2c(=O)[nH]1	4	x	x	x	5	x
N#Cc1ccc(CN2CCN(C(=O)CC(NC(=O)c3ccccc3)c3ccccc3)CC2)cc1 (configuration not stated)	3	63*	0	0	16	0
C[C@@H](NC(=O)C[C@H]1CC[C@H]2[C@@H](COC[C@H](O)CN2C(=O)Nc2ccccc2)O1)c1ccccc1	-1	50*	0	0	-3	0
COc1ccc(F)cc1C(=O)C1CCCN(C(=O)Cc2c(C)noc2C)C1 (configuration not stated)	-3	x	0	0	2	0
C[C@@H]1CN([C@H](C)CO)C(=O)c2cccc(NS(=O)(=O)c3ccc(F)cc3)c2O[C@@H]1CN(C)S(=O)(=O)c1cccs1	2	12	1	0	-16	36*
Cc1[nH]c2ccccc2c1C1=NNC(=Nc2ccc(F)cc2)SC1	x	9	0	0	x	0
CN(C)CCCNC(CC(=O)Nc1cccc([N+](=O)[O-])c1)C(=O)O (configuration not stated)	-36	48*	0	0	x	x
COc1ccc(CN(C)C[C@@H]2Oc3ccc(NS(=O)(=O)c4cccs4)cc3C(=O)N([C@H](C)CO)C[C@H]2C)cc1	x	31*	0	-1	-8	-21
C=C(C)CN(CC)C(=O)CSc1nc(O)cc(=O)n1C1CCCC1	x	-1	43*	0	x	1
C[C@@H]1CN([C@H](C)CO)C(=O)c2cc(C3=CCCCC3)cnc2O[C@H]1CN(C)C(=O)c1ccc2c(c1)OCO2	-2	54*	0	0	32	2
O=C(Nc1ccc(N2CCN(C(=O)c3ccccc3)CC2)cc1)c1cccnc1	-7	7	0	0	6	x
CCCNC(=O)N1CCC2(CC1)CN(C(=O)NC1CCCC1)[C@@H](CO)c1[nH]c3cc(OC)ccc3c12	x	11	0	0	x	0
CC(C)NC(=O)N[C@H]1CC[C@H](CCN)O[C@H]1CO	-7	0	0	0	0	0
CCCNC(=O)Nc1ccc2c(c1)C(=O)N(C)C[C@H](OC)[C@H](C)CN(C)[C@H](C)CO2	0	38*	0	0	10	0
COc1ccc(NC2CCCN(C(=O)c3cccc(N4CCNC4=O)c3)C2)cc1 (configuration not stated)	0	-4	0	0	14	x
COc1ccc(CNC(=O)C2(C)Cc3ccccc3C(=O)O2)cc1 (configuration not stated)	x	-5	44*	0	x	x
SMILES	PglD DTNB	DENV2 CPE rescue	FGF22 binding	XiGFP reactiv	Statin myotox sup	E-selectin induc
C/C(=N\NC(=O)c1ccccc1NC(=O)c1ccc(Cl)cc1)c1ccncc1	x	2	43*	0	x	0
CCCN1C[C@H](C)[C@H](OC)CN(C)C(=O)c2cc(NC(=O)NC3CCCCC3)ccc2OC[C@H]1C	1	7	0	0	-7	0
COc1ccc(OCCN2C(=O)NC3(CCc4ccccc4C3)C2=O)cc1 (configuration not stated)	x	x	44*	0	x	x
CCOC(=O)c1csc(NC(=O)c2cc(=O)c3ccccc3o2)n1	x	6	1	0	x	x
CCCC#Cc1ccc2c(c1)[C@H]1[C@H](CCN1S(=O)(=O)c1cn(C)cn1)[C@H](CO)N2	x	65*	x	0	x	0
C[C@@H]1CN([C@H](C)CO)C(=O)c2cc(NC(=O)CCC(F)(F)F)ccc2O[C@@H]1CN(C)Cc1ccc2c(c1)OCO2	-2	-2	0	-1	26	0
